Data: ChEMBL document CHEMBL1671655, “Anidulafungin is fungicidal and exerts a variety of postantifungal effects against Candida albicans, C. glabrata, C. parapsilosis, and C. krusei isolates” (2009)
≈ marks a conversion by molar mass, not a printed value. Calls of active or inactive are those of the source. The calls are words filed in the database; no cut-off is given here. Starred links: 1 amine or outer side, 2 acyl side, 3 side chain; linkers in the order of their positions; H or OH if unused. Positions of bridges follow the written chain, without caps; N, C: chain ends. Non-standard residues stand in square brackets, D forms with d. Residues, ends and D or L forms follow the SMILES beside them. *: point of attachment. pTerphenylCO(4''-OnC5H11) = CCCCCOc1ccc(-c2ccc(-c3ccc(C(=O)*)cc3)cc2)cc1; Orn(4R-OH,5R-OH) = O=C([C@H](C[C@@H](O)[C@@H](O)N[*:3])N[*:1])[*:2]; hTyr(3S-OH,4S-OH) = N[C@H](C(=O)O)[C@H](O)[C@@H](O)c1ccc(O)cc1; Pro(3S-OH,4S-Me) = C[C@H]1CN[C@H](C(=O)O)[C@H]1O; Hyp = O=C(O)[C@@H]1C[C@@H](O)CN1

Legend:
Candida parapsilosis [1] = test: Fungicidal activity against Candida parapsilosis isolate S assessed as log reduction in bacterial count at 16 times MIC after 48 hrs by time-kill analysis; format: functional; conditions: Lodderomyces parapsilosis
How it was run: (§1)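 Isolates subcultured twice on SDA, then suspended to 0.5 McFarland and diluted into RPMI 1640 (MOPS, pH 7.0) with or without anidulafungin, giving about 1 x 10^5 to 5 x 10^5 CFU/ml. Tubes were shaken at 35°C. Samples were taken at 0, 2, 4, 8, 12, 24 and 48 h, serially diluted 10-fold, plated on SDA, and CFU counted after 48 h at 35°C. Each isolate was run twice; mean values.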

Candida parapsilosis [2] = test: Fungicidal activity against Candida parapsilosis isolate S assessed as log reduction in bacterial count at 4 times MIC after 48 hrs by time-kill analysis; format: functional; conditions: Lodderomyces parapsilosis; how it was run: as §1
Nakaseomyces glabratus [3] = test: Fungicidal activity against Candida glabrata isolate 3 assessed as log reduction in bacterial count at 16 times MIC after 48 hrs by time-kill analysis; format: functional; conditions: isolate 3, 48 h
How it was run: (§2)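 Isolates subcultured twice on SDA, suspended to 0.5 McFarland, giving ~1 x 10^5 to 5 x 10^5 CFU/ml in MOPS-buffered RPMI 1640 (pH 7.0) with or without drug at multiples of MIC (MIC by CLSI M27-A3). Tubes shaken at 35°C with continuous drug. Sampled at 0–48 h, diluted 10-fold and plated on SDA; CFU counted after 48 h at 35°C. Run twice per isolate; means.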

Pichia kudriavzevii [4] = test: Fungicidal activity against Candida krusei isolate ATCC 6258 assessed as log reduction in bacterial count at 16 times MIC after 48 hrs by time-kill analysis; format: functional; conditions: isolate ATCC 6258, 48 h; how it was run: as §2
Candida albicans [5] = test: Fungicidal activity against Candida albicans isolate S assessed as log reduction in bacterial count at 4 times MIC after drug exposure for 1 hr followed by washout measured after 48 hrs in the absence of drug by PAFE study; format: functional
How it was run: (§3)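 Starting inoculum ~1 x 10^5 to 5 x 10^5 CFU/ml in MOPS-buffered RPMI 1640 (pH 7.0) with drug at multiples of the CLSI M27-A3 MIC. After 1 h at 35°C, cells washed and centrifuged three times at 1,400 x g for 10 min, then resuspended in warm drug-free RPMI. Shaken at 35°C and plated on SDA at 0–48 h; CFU counted after 48 h. Run twice per isolate; means.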

Nakaseomyces glabratus [6] = test: Fungicidal activity against Candida glabrata isolate 2 assessed as log reduction in bacterial count at 16 times MIC after drug exposure for 1 hr followed by washout measured after 48 hrs in the absence of drug by PAFE study; format: functional; how it was run: as §3
Nakaseomyces glabratus [7] = test: Antifungal activity against Candida glabrata isolate 1 assessed as time period for bacterial growth inhibition at 4 times MIC after 1 hr drug exposure; format: functional
How it was run: (§4)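 Inoculum of about 1 x 10^5 to 5 x 10^5 CFU/ml in MOPS-buffered RPMI (pH 7.0), shaken at 35°C and exposed to drug for 1 h. Cells then washed and centrifuged three times and resuspended in drug-free warm RPMI. Samples plated on SDA at 0, 2, 4, 8, 12, 24 and 48 h, with CFU counted after 48 h at 35°C. Run twice per isolate; values are means.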

Pichia kudriavzevii [8] = test: Antifungal activity against Candida krusei isolate ATCC 6258 assessed as time period for bacterial growth inhibition at 4 times MIC after 1 hr drug exposure; format: functional; how it was run: as §4
Candida albicans [9] = test: Antifungal activity against Candida albicans by NCCLS M27A broth microdilution method; format: functional
Candida parapsilosis [10] = test: Antifungal activity against Candida parapsilosis isolate S by CLSI M27-A3 broth microdilution method; format: functional; conditions: Lodderomyces parapsilosis
How it was run: (§5)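 CLSI M27-A3 broth microdilution in RPMI 1640 buffered to pH 7.0 with MOPS. Starting inoculum 0.5 x 10^3 to 2.5 x 10^3 cells/ml, incubated at 35°C. MIC read as the lowest concentration giving >50% growth reduction versus control. Each isolate tested on at least three occasions.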

Nakaseomyces glabratus [11] = test: Antifungal activity against Candida glabrata isolate 2 by CLSI M27-A3 broth microdilution method; format: functional; how it was run: as §5
Candida parapsilosis [12] = test: Antifungal activity against Candida parapsilosis isolate A assessed as time period for bacterial growth inhibition at 16 times MIC after 1 hr drug exposure; format: functional; how it was run: as §4
Nakaseomyces glabratus [13] = test: Antifungal activity against Candida glabrata isolate 3 assessed as time period for bacterial growth inhibition at 16 times MIC after 1 hr drug exposure; format: functional; how it was run: as §4
Candida parapsilosis [14] = test: Increase in susceptibility to SDS in Candida parapsilosis isolate A assessed as cell wall damage at MIC after 1 hr relative to control; format: functional, organism-based
How it was run: (§6)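 Cells recovered 8 h after a 1-h drug exposure were grown in YPD with 1% glucose to exponential phase and adjusted to OD599 0.1. Undiluted culture and 10-fold serial dilutions were spotted onto YPD plates containing SDS (0.01 to 0.04%), then incubated 72 h at 30°C. Growth compared with unexposed control cells; triplicate.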

Candida parapsilosis [15] = test: Increase in susceptibility to SDS in Candida parapsilosis isolate A assessed as cell wall damage at 16 times MIC after 1 hr relative to control; format: functional, organism-based; how it was run: as §6
Candida albicans [16] = test: Increase in susceptibility to calcofluor white in Candida albicans isolate 1 assessed as cell wall damage at MIC after 1 hr relative to control; format: functional, organism-based
How it was run: (§7)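 Cells recovered 8 h after a 1-h drug exposure were grown to exponential phase in YPD with 1% glucose and adjusted to OD599 0.1. Undiluted and 10-fold serially diluted cultures were spotted onto YPD plates containing calcofluor white, then incubated at 30°C for 72 h. Growth compared with no-drug control cells; triplicate.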

Nakaseomyces glabratus [17] = test: Increase in susceptibility to calcofluor white in Candida glabrata isolate 1 assessed as cell wall damage at MIC after 1 hr relative to control; format: functional, organism-based; how it was run: as §7
Nakaseomyces glabratus [18] = test: Increase in susceptibility to calcofluor white in Candida glabrata isolate 3 assessed as cell wall damage at MIC after 1 hr relative to control; format: functional, organism-based; how it was run: as §7
Candida albicans [19] = test: Increase in susceptibility to calcofluor white in Candida albicans isolate 1 assessed as cell wall damage at 16 times MIC after 1 hr relative to control; format: functional, organism-based; how it was run: as §7
Candida albicans [20] = test: Increase in susceptibility to calcofluor white in Candida albicans ATCC 90028 assessed as cell wall damage at 16 times MIC after 1 hr relative to control; format: functional, organism-based; how it was run: as §7
Candida parapsilosis [21] = test: Inhibition of Candida parapsilosis isolate A adherence to human buccal epithelial cells at 4 times MIC after 1 hr by adherence assay relative to control; format: functional, Epithelial cell
How it was run: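 Candida collected 8 h after a 1-h 4x MIC pulse and washout were grown on SDA for 24 h at 35°C. Buccal epithelial cells were pooled from three donors and washed in PBS. Cells (1 x 10^5/ml) were mixed 1:1 by volume with Candida (1 x 10^6/ml) and shaken 1 h at 37°C. Mixtures were filtered, washed, and Gram-stained, and Candida were counted per 100 epithelial cells. Run in duplicate on ≥2 occasions; Student's t test against unexposed controls.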

Candida parapsilosis [22] = test: Antifungal activity against Candida parapsilosis isolate 1 coincubated with mouse J774 macrophages assessed as macrophage induced bacterial cell killing at 4 times MIC (reference value: 22 +/- 12 %); format: functional
Nakaseomyces glabratus [23] = test: Antifungal activity against Candida glabrata assessed as time period for bacterial regrowth inhibition after 1 hr drug exposure; format: functional

Molecule `CCCCCOc1ccc(-c2ccc(-c3ccc(C(=O)N[C@H]4C[C@@H](O)[C@@H](O)NC(=O)[C@@H]5[C@@H](O)[C@@H](C)CN5C(=O)[C@H]([C@@H](C)O)NC(=O)[C@H]([C@H](O)[C@@H](O)c5ccc(O)cc5)NC(=O)[C@@H]5C[C@@H](O)CN5C(=O)[C@H]([C@@H](C)O)NC4=O)cc3)cc2)cc1` [ANIDULAFUNGIN] ({pTerphenylCO(4''-OnC5H11)}-[Orn(4R-OH,5R-OH)]T[Hyp][hTyr(3S-OH,4S-OH)]T[Pro(3S-OH,4S-Me)]; lactam 1-C) has a log reduction (Candida parapsilosis [1]) of 3.11 log CFU/ml, a log reduction (Candida parapsilosis [2]) of 2.77 log CFU/ml and a log reduction (Nakaseomyces glabratus [3]) of 3.89 log CFU/ml. For the same molecule, the log reduction (Pichia kudriavzevii [4]) was 3.2 log CFU/ml, the log reduction (Candida albicans [5]) was 2.09 log CFU/ml and the log reduction (Nakaseomyces glabratus [6]) was 2.92. For the same molecule, the Time (Nakaseomyces glabratus [7]) was 8 h, the Time (Pichia kudriavzevii [8]) was 8 h and the MIC90 (Candida albicans [9]) was 0.06 µg/mL (≈ 0.0526 µM). It also gave an MIC (Candida parapsilosis [10]) of 1 µg/mL (≈ 0.877 µM), an MIC (Nakaseomyces glabratus [11]) of 0.03 µg/mL (≈ 0.0263 µM) and a Time (Candida parapsilosis [12]) of 8 h. The Time (Nakaseomyces glabratus [13]) was 8 h, the Activity (Candida parapsilosis [14]) was “Active” and the Activity (Candida parapsilosis [15]) was “Active”. For the same molecule, the Activity (Candida albicans [16]) was “Active”, the Activity (Nakaseomyces glabratus [17]) was “Active” and the Activity (Nakaseomyces glabratus [18]) was “Active”. For the same molecule, the Activity (Candida albicans [19]) was “Active”, the Activity (Candida albicans [20]) was “Active” and the “inhibition (INH)” value (Candida parapsilosis [21]) was 69%. For the same molecule, the “inhibition (INH)” value (Candida parapsilosis [22]) was 27% and the Time (Nakaseomyces glabratus [23]) was “>=12 hr”.
